Bioassay records deposited in PubChem BioAssay by several laboratories.
This is a sample that favours compounds with a hit; in the whole collection about 2.1% have one here.
Scp1 inh – Scp-1 phosphatase inhibitors, primary screen, biochemical, colorimetric, uHTS; inhibition, % at 20 µM; Carboxy-terminal domain RNA polymerase II polypeptide A small phosphatase 1 (Homo …; 0.88% of 340,000 active; Recombinant Scp1, phosphopeptide, malachite green phosphate absorbance; AID 493091, 2011;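 active = inhibition above about 50% at 20 µM, limit read from the data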;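 note: plate controls were DMSO wells with enzyme for no effect and wells lacking enzyme for full effect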
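Test system: SCP-1 catalytic domain; Buffer or medium: Acidic Tris acetate buffer with magnesium and detergent; Also added: Phosphorylated 17-residue peptide substrate; Compound: single 20 µM dose, 1% DMSO; Schedule: enzyme reaction 45 min at room temperature, colour 5 min, stabilisation 30 min; Signal: Phosphate-binding colour reagent, absorbance read at 630 nm.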
LMPTP inh – LMPTP phosphatase inhibitors, primary screen, biochemical, fluorescence intensity, uHTS. Low molecular weight phosphotyrosine protein phosphatase (Homo sapiens), P24666. inhibition, % at 20 µM. 0.22% of 360,000 active. recombinant LMPTP-A, OMFP fluorogenic substrate. AID 651560, 2012;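 active = compounds that cut the enzyme signal by at least half of the control window in the single-dose screen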;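 note: plate controls were DMSO wells with enzyme plus substrate for no effect and substrate without enzyme for full effect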
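Material: LMPTP-A; amount: 0.625 nM enzyme; doses: single 20 µM dose; times: reaction 50 min, room temperature, dark; technique: fluorescence intensity of OMFP turnover product; benchmarks: no-enzyme and uninhibited controls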
SUMO1 PPI mod – modulators of SUMO1 protein-protein interactions, primary screen, biochemical, uHTS | Small ubiquitin-related modifier 1 (Homo sapiens), P63165 | SUMO1 binding to a labelled peptide, TR-FRET, 1 h | AID 602429, 2012 | 0.33% of 360,000 active | inhibition, % at 20 µM; in the data active = inhibition above about 37%
DNMT1 block – human DNMT1 methyltransferase inhibitors, primary screen, biochemical, molecular beacon, fluorescence, HinP1I cleavage, uHTS | DNA (cytosine-5)-methyltransferase 1 (Homo sapiens), P26358 | inhibition (reported as % activation of signal), % at 10 µM | 0.83% of 360,000 active; in the data active = inhibition above about 50%
GRK2 inh – compounds blocking aptamer binding on GRK2 – biochemical, human GRK2, bead flow cytometry, HTS, primary screen; Beta-adrenergic receptor kinase 1 (Homo sapiens), P25098; FAM-aptamer displacement from GRK2; inhibition of aptamer binding, % at 10 µM; 0.59% of 330,000 active;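 active = inhibition of aptamer binding above 40%, roughly 3 SD of noise, on plates passing a quality check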;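 note: median bead fluorescence of bound FAM aptamer so fluorescent compounds give negative values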
Target sequence (P25098 whole entry, looked up): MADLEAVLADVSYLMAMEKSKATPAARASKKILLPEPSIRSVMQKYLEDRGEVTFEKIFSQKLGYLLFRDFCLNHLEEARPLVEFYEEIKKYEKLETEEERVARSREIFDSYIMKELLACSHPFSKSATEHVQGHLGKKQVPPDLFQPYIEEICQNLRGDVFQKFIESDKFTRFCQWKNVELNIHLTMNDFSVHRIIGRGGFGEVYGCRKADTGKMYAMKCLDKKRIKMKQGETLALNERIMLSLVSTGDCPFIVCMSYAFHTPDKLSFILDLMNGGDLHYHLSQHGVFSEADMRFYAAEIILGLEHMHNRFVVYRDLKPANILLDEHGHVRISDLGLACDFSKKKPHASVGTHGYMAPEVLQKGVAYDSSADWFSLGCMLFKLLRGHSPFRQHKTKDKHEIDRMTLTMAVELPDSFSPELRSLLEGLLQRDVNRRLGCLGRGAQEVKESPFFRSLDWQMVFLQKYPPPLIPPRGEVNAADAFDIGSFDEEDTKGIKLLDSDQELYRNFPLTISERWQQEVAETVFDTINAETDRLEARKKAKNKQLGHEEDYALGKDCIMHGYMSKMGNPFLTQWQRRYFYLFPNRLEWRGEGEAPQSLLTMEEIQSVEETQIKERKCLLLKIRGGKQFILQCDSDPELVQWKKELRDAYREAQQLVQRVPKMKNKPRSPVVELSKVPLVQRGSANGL
STEP inh – STEP phosphatase inhibitors, primary screen, biochemical, fluorescence intensity, uHTS; Tyrosine-protein phosphatase non-receptor type 5 (Homo sapiens), P54829; recombinant STEP, OMFP fluorogenic substrate; inhibition, % at 20 µM; 0.25% of 360,000 active; AID 588621, 2011;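 active = inhibition at 20 µM, scaled per plate between control wells, above about 37%, limit read from the data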;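 note: 0% = DMSO with enzyme and substrate and 100% = substrate only without enzyme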
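Test system: STEP tyrosine phosphatase / Reagent: OMFP at 25 µM / Doses: 20 µM, 1% DMSO / Read-out: percent inhibition scaled to no-enzyme and uninhibited-enzyme controls, plate-pattern corrected / Detection: FITC-channel fluorescence of OMFP product / Medium: Bis-Tris buffer pH 6.0, 2.5 mM DTT, 0.005% Tween 20 / Schedule: 20 min at room temperature, dark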
Scp1 confirm – Scp-1 phosphatase inhibitors, retest, confirmation, biochemical, colorimetric, single concentration; 61% of 2,500 active; recombinant SCP-1 catalytic domain, phosphate release, malachite green absorbance; inhibition, % at 20 µM; shares compounds with Scp1 inh;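 note: plate controls were DMSO with enzyme for no effect and buffer wells lacking enzyme for full effect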
Scp-1 MG ctr – colorimetric readout interference by compounds, confirmation, artefact control for Scp-1 inhibitor project, biochemical, single concentration. apparent inhibition (interference), % at 20 µM. 2,500 tested, under 10 active. Colorimetric interference counterscreen, malachite green absorbance 630 nm. shares compounds with Scp1 inh;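 note: compounds added after enzyme reaction finished so only phosphate colour detection is probed; plate controls were DMSO wells with completed Scp-1 reaction for no effect and substrate wells lacking enzyme for full effect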
Scp-1 Tm shift – Scp-1 binding by thermal shift, confirmation, orthogonal assay for Scp-1 inhibitor project, biophysical, differential scanning fluorimetry | 25% of 1,500 active | thermal shift relative to vanadate control, % at 40 µM | Recombinant SCP1, Sypro Orange thermal shift Tm | shares compounds with Scp1 inh | AID 540329, 2011;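 active = substances whose mean melting-temperature shift, as a percentage of the reference inhibitor's shift, reaches about 5.3%, limit read from the data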;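 note: 0% = Tm of DMSO wells and 100% = Tm with sodium orthovanadate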
DNMT1 confirm – DNMT1 methyltransferase inhibitor retest, confirmation, biochemical, molecular beacon, fluorescence, single concentration. shares compounds with DNMT1 block. DNMT1 molecular beacon HinP1I cleavage. inhibition, % at 10 µM. 8% of 2,300 active. AID 602385, 2012;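 active = average inhibition of at least 30% in the single-concentration confirmation test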
DNMT1 interf – shows spectral interference in the DNMT1 beacon assay; shares compounds with DNMT1 block; DNMT1 molecular beacon spectral interference counterscreen, fluorescence 485/520; activation (fluorescence interference), % at 10 µM; 1% of 2,300 active; AID 602387;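 active = activation of at least 30% at 10 µM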;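 note: DNMT1 catalytic domain with a HinP1I cleavage step and a FAM/dabcyl DNA beacon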
STEP inh conf – STEP phosphatase inhibitor hit confirmation, biochemical, fluorescence intensity, single concentration; shares compounds with STEP inh; recombinant STEP, OMFP fluorogenic substrate; inhibition, % at 20 µM; 32% of 520 active; AID 623866, 2012; call rule not given here;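 note: 0% = enzyme with substrate plus DMSO and 100% = substrate without enzyme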
* = called active by the depositor.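 Rule for the calls, unless noted: active = inhibition of at least 30% at 20 µM; inactive = the rest.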

`Cc1cc(Cl)c(S(=O)(=O)N2CCCC2)cc1OCC(=O)NC1CCCCC1` gave Scp1 inh 27.2, LMPTP inh -0.7, SUMO1 PPI mod 4.2, DNMT1 block 3.8, GRK2 inh 1.0 and STEP inh -0.5.
`O=C(NCc1ccncc1)[C@@H]1CCCN1C(=O)[C@@H]1CCCN1C(=O)c1cccc2ccccc12` gave LMPTP inh -1.9 and SUMO1 PPI mod 2.1.
`O=C(N/N=C/c1ccc(F)cc1)c1cc(-c2ccc3c(c2)OCO3)n[nH]1` gave Scp1 inh 55.5*, LMPTP inh 26.7, SUMO1 PPI mod 20.7, DNMT1 block 14.4, GRK2 inh 0.0, STEP inh 42.2*, Scp1 confirm 34.6*, Scp-1 MG ctr -21.0, Scp-1 Tm shift -21.9 and STEP inh conf 35.7*.
Cc1nc2ccc(C(=O)N(C)Cc3ccco3)cn2c1N(C)CC1CCCCC1 was read as LMPTP inh -0.7, SUMO1 PPI mod 8.7, DNMT1 block -3.4 and STEP inh 3.0.
`O=C1c2cccc3cccc(c23)C(=O)N1c1ccc2ncccc2c1` gave Scp1 inh 101.4*, LMPTP inh 37.1, SUMO1 PPI mod -27.1, DNMT1 block 3.8, GRK2 inh 0.0, STEP inh 100.2*, Scp1 confirm 74.0*, Scp-1 MG ctr -19.5, Scp-1 Tm shift 2.0 and STEP inh conf 8.6.
For O=C(NCc1cccnc1)c1csc([C@H]2C[C@H](O)[C@@H](CO)O2)n1 the results were LMPTP inh -1.9, SUMO1 PPI mod 12.3, DNMT1 block -0.3 and STEP inh -0.6.
Cn1cc(CN2CCC(C(=O)NC(c3ccc(-c4ccccc4)cc3)c3cnccn3)CC2)c2ccccc21 (stereo not given) was read as LMPTP inh 2.2, SUMO1 PPI mod -14.2, DNMT1 block -10.7 and STEP inh 0.2.
For CCOC(=O)c1ccc(N2C(=O)c3n[nH]c(C)c3C2c2ccc(OC)cc2)cc1 (stereo not given) the results were Scp1 inh -5.8, LMPTP inh 0.5, SUMO1 PPI mod -1.4, DNMT1 block -1.5, GRK2 inh 3.0 and STEP inh 0.1.
CC1CCc2c(sc(NC(=O)CSc3ncn[nH]3)c2C#N)C1 (stereo not given) was read as Scp1 inh -7.0, LMPTP inh -7.2, SUMO1 PPI mod 3.2, DNMT1 block -5.1, GRK2 inh 1.0 and STEP inh 1.8.
`CCCN(CC(=O)Nc1ccccc1C)C(=O)C1CC(=O)N(Cc2ccccc2)C1` (stereo not given) gave Scp1 inh 3.7, LMPTP inh -1.1, SUMO1 PPI mod 4.2, DNMT1 block -0.2, GRK2 inh 1.0, STEP inh 1.7, Scp1 confirm -3.4 and Scp-1 MG ctr -5.2.
`CC1=CC2=NC(=O)/C(=C\c3ccc(-c4cccc(Cl)c4)o3)C(=N)N2O1` gave Scp1 inh -8.3, LMPTP inh 13.4, SUMO1 PPI mod 13.1, DNMT1 block 27.5, GRK2 inh 0.0 and STEP inh 1.3.
Screening CCCc1cc(=O)oc2cc(OCC(=O)Nc3ccc(S(N)(=O)=O)cc3)ccc12 returned Scp1 inh 99.6*, LMPTP inh 83.8*, SUMO1 PPI mod 55.4*, DNMT1 block 32.3, GRK2 inh 2.0, STEP inh 68.8*, Scp1 confirm 85.3*, Scp-1 MG ctr -8.2, Scp-1 Tm shift 2.1 and STEP inh conf 64.6*.
O=C(N/N=C/c1cccnc1)c1ccc(NC(=O)c2cccc(Cl)c2)cc1 was read as Scp1 inh 70.1*, LMPTP inh 21.4, SUMO1 PPI mod 61.2*, DNMT1 block -11.5, GRK2 inh 0.0, STEP inh 94.3*, Scp1 confirm 72.1*, Scp-1 MG ctr -12.0, Scp-1 Tm shift 8.4* and STEP inh conf 61.1*.
COC(=O)c1ccc(C(=O)Nc2ccc3c(c2)C(=O)NC3=O)cc1 was read as Scp1 inh 75.0*, LMPTP inh 30.5, SUMO1 PPI mod 94.5*, DNMT1 block -4.2, GRK2 inh 3.0, STEP inh 93.8*, Scp1 confirm 47.2*, Scp-1 MG ctr -12.3, Scp-1 Tm shift 6.0* and STEP inh conf 2.5.
CCc1ccccc1N1CC(C(=O)Nc2cc(S(=O)(=O)N3CCCC3)ccc2Cl)CC1=O (stereo not given) was read as Scp1 inh 28.6, LMPTP inh 2.3, SUMO1 PPI mod 3.4, DNMT1 block 42.4, GRK2 inh 1.0 and STEP inh 0.4.
For Cc1c(CC(=O)O)c(=O)oc2c(C)c3occ(-c4ccc(Br)cc4)c3cc12 the results were Scp1 inh 52.0*, LMPTP inh 2.4, SUMO1 PPI mod 23.5, DNMT1 block 3.5, GRK2 inh 0.0, STEP inh 69.4*, Scp1 confirm 61.6*, Scp-1 MG ctr -7.3, Scp-1 Tm shift -16.8 and STEP inh conf 5.7.
